Experimental data from ChEMBL document CHEMBL4130342, “New semi-synthetic analogs of oleuropein show improved anticancer activity in vitro and in vivo” (Eur J Med Chem, 2017).

Tested on: SK-BR-3
Assay: Antiproliferative activity against human SKBR3 cells after 72 hrs by MTT reduction assay
Type: functional, cell-based
Conditions: SK-BR-3, 72 h
How it was run: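 MTT reduction assay; adherent lines left to adhere overnight, suspension lines (HL-60, K562) seeded on the day. […] Incubation was 72 h at 37°C, with MTT added for the last 4 h. OD read at 545 nm (reference 690 nm). IC50 from 100(A0-A)/A0=50; means ± SD of 3 independent experiments.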

C/C=C1/[C@H](O[C@@H]2O[C@H](CO)[C@@H](O)[C@H](O)[C@H]2O)OC=C(C(=O)OC)[C@H]1CC(=O)O
IC50: > 15 µM

C/C=C1/[C@H](O[C@@H]2O[C@H](COC(C)=O)[C@@H](OC(C)=O)[C@H](OC(C)=O)[C@H]2OC(C)=O)OC=C(C(=O)O)[C@H]1CC(=O)O
IC50: > 20 µM

C/C=C1/[C@H](O[C@@H]2O[C@H](CO)[C@@H](O)[C@H](O)[C@H]2O)OC=C(C(=O)OC)[C@H]1CC(=O)OCCc1ccc(OC)c(OC)c1
IC50: > 15 µM

C=C(C)CCOC(=O)C[C@@H]1C(C(=O)OC)=CO[C@@H](O[C@@H]2O[C@H](COC(C)=O)[C@@H](OC(C)=O)[C@H](OC(C)=O)[C@H]2OC(C)=O)/C1=C/C
IC50: > 15 µM

C/C=C1/[C@H](O[C@@H]2O[C@H](COC(C)=O)[C@@H](OC(C)=O)[C@H](OC(C)=O)[C@H]2OC(C)=O)OC=C(C(=O)OC)[C@H]1CC(=O)O
IC50: > 15 µM

C/C=C1/[C@H](O[C@@H]2O[C@H](COC(C)=O)[C@@H](OC(C)=O)[C@H](OC(C)=O)[C@H]2OC(C)=O)OC=C(C(=O)O)[C@H]1CC(=O)OCCCCCCCCCCCCCCCC
IC50: > 20 µM

C/C=C1/[C@H](O[C@@H]2O[C@H](COC(C)=O)[C@@H](OC(C)=O)[C@H](OC(C)=O)[C@H]2OC(C)=O)OC=C(C(=O)OC)[C@H]1CC(=O)OCCC1CCCCC1
IC50: > 15 µM

C/C=C1/[C@H](O[C@@H]2O[C@H](COC(C)=O)[C@@H](OC(C)=O)[C@H](OC(C)=O)[C@H]2OC(C)=O)OC=C(C(=O)OC)[C@H]1CC(=O)OCCc1ccc(OC)cc1 (stereo in doubt)
IC50: > 20 µM

C/C=C1/[C@H](O[C@@H]2O[C@H](COC(C)=O)[C@@H](OC(C)=O)[C@H](OC(C)=O)[C@H]2OC(C)=O)OC=C(C(=O)OC)[C@H]1CC(=O)OCCc1ccc(OC)c(OC)c1 (stereo in doubt)
IC50: > 15 µM

C/C=C1/[C@H](O[C@@H]2O[C@H](CO)[C@@H](O)[C@H](O)[C@H]2O)OC=C(C(=O)OC)[C@H]1CC(=O)OCc1ccccc1 (stereo in doubt)
IC50: > 15 µM

C/C=C1/[C@H](O[C@@H]2O[C@H](CO)[C@@H](O)[C@H](O)[C@H]2O)OC=C(C(=O)OC)[C@H]1CC(=O)OCCc1ccc(OC)cc1 (stereo in doubt)
IC50: > 20 µM

C/C=C1/[C@H](O[C@@H]2O[C@H](COC(C)=O)[C@@H](OC(C)=O)[C@H](OC(C)=O)[C@H]2OC(C)=O)OC=C(C(=O)OC)[C@H]1CC(=O)OCCc1ccc2c(c1)OCCO2 (stereo in doubt)
IC50: > 15 µM

C/C=C1/[C@H](O[C@@H]2O[C@H](CO)[C@@H](O)[C@H](O)[C@H]2O)OC=C(C(=O)OC)[C@H]1CC(=O)OCCc1ccc(F)cc1 (stereo in doubt)
IC50: > 20 µM

C/C=C1/[C@H](O[C@@H]2O[C@H](CO)[C@@H](O)[C@H](O)[C@H]2O)OC=C(C(=O)OC)[C@H]1CC(=O)OCCc1ccc([N+](=O)[O-])cc1 (stereo in doubt)
IC50: > 20 µM

C/C=C1/[C@H](O[C@@H]2O[C@H](COC(C)=O)[C@@H](OC(C)=O)[C@H](OC(C)=O)[C@H]2OC(C)=O)OC=C(C(=O)OC)[C@H]1CC(=O)OCc1ccccc1 (stereo in doubt)
IC50: > 15 µM

C/C=C1/[C@H](O[C@@H]2O[C@H](CO)[C@@H](O)[C@H](O)[C@H]2O)OC=C(C(=O)OC)[C@H]1CC(=O)OCCc1ccc2c(c1)OCCO2 (stereo in doubt)
IC50: > 20 µM

C/C=C1/[C@H](O[C@@H]2O[C@H](COC(C)=O)[C@@H](OC(C)=O)[C@H](OC(C)=O)[C@H]2OC(C)=O)OC=C(C(=O)OC)[C@H]1CC(=O)OCCc1ccc(F)cc1 (stereo in doubt)
IC50: > 20 µM

C/C=C1/[C@H](O[C@@H]2O[C@H](COC(C)=O)[C@@H](OC(C)=O)[C@H](OC(C)=O)[C@H]2OC(C)=O)OC=C(C(=O)OC)[C@H]1CC(=O)OCCc1ccc([N+](=O)[O-])cc1 (stereo in doubt)
IC50: > 20 µM

C/C=C1/[C@H](O[C@@H]2O[C@H](CO)[C@@H](O)[C@H](O)[C@H]2O)OC=C(C(=O)OC)[C@H]1CC(=O)OCc1ccc(OC)c(OC)c1 (stereo in doubt)
IC50: > 15 µM
